The target in series [1] is T1, Gonadotropin-releasing hormone receptor (Homo sapiens, UniProt P30968).
T1 sequence (P30968 whole entry): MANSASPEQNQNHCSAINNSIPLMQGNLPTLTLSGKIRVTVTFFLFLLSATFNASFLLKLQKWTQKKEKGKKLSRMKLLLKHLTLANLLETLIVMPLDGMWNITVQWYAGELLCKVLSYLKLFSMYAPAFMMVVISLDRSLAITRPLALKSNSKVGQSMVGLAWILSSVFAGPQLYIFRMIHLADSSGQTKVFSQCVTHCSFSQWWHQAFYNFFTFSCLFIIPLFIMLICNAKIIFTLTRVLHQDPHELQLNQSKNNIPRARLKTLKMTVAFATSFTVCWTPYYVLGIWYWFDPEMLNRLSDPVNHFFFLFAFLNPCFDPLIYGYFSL
Description: Antagonist activity at human GnRH receptor expressed in CHO-K1 cells assessed as inhibition of LHRH-induced response preincubated for 20 mins followed by LHRH addition and measured after 60 mins by TR-FRET assay. The class given is cell-based.

The target of series [2] is T1, Gonadotropin-releasing hormone receptor. As to the kind of experiment: Antagonist activity at human GnRH receptor expressed in CHO-K1 cells assessed as inhibition of buserelin-induced response preincubated for 20 mins followed by buserelin addition and measured after 60 mins by TR-FRET assay. Format: cell-based.
The target of series [3] is T2, Gonadotropin-releasing hormone receptor (Rattus norvegicus, UniProt P30969).
T2 sequence (P30969 whole entry): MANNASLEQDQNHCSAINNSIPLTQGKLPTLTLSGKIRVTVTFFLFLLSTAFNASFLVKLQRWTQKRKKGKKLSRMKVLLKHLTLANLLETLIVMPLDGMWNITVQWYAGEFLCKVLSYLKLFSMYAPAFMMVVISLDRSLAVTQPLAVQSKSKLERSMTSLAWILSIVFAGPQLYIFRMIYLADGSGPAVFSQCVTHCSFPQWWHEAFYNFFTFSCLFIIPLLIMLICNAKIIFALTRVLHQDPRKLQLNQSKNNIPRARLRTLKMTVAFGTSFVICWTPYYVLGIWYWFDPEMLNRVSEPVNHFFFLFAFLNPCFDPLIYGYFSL
As to the kind of experiment: Antagonist activity at rat GnRH receptor expressed in CHO-K1 cells assessed as inhibition of LHRH-induced response preincubated for 20 mins followed by LHRH addition and measured after 60 mins by TR-FRET assay. The class given is cell-based. The gist of the method: (§1)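 Frozen rat-receptor cells: thawed, seeded overnight in serum-containing Ham's F12, Accutase-harvested, resuspended in serum-free medium with IP1-d2, 1 h at 37 °C. 1.0 × 10^4 cells/well, 20 min compound preincubation at rt, then 1× EC80 LHRH or buserelin in HEPES stimulation buffer pH 7.4 for 60 min at 37 °C. Tb-anti-IP1 lysis (1:38), HTRF read 60 min later.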

Series [4] deals with T2, Gonadotropin-releasing hormone receptor. As to the kind of experiment: Antagonist activity at rat GnRH receptor expressed in CHO-K1 cells assessed as inhibition of buserelin-induced response preincubated for 20 mins followed by buserelin addition and measured after 60 mins by TR-FRET assay. Format: cell-based. The gist of the method: as §1
Series [5] in a line: Lipophilicity, log D of the compound in pH 7.5 MeCN/H2O solution by reversed-phase HPLC analysis. Format: physicochemical. The gist of the method: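 Indirect reversed-phase HPLC at pH 7.5, calibrated with n-alkan-2-ones C3–C16. Compounds applied as 0.67 mM DMSO stocks in MeCN/H2O (1:1).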

For the compound `CC(=O)N1CCC2(CC1)c1cc(C(=O)NCc3ccccc3Cl)ccc1N(S(=O)(=O)c1cccnc1)C2C` (racemic), the concentration for half-maximal inhibition (IC50) came out at 0.139 µM in series [1] and 0.269 µM in series [2].

In the case of `CC(=O)N1CCC2(CC1)c1cc(C(=O)NCc3ccccc3Cl)ccc1N(S(=O)(=O)c1ccc(F)cc1)C2C` (stereo in doubt; form 1), the IC50 in series [1] and in series [2] was > 20 µM throughout.

On to `COc1ccc(S(=O)(=O)N2c3ccc(C(=O)NCc4ccccc4Cl)cc3C3(CCN(C(C)=O)CC3)C2C)cc1` (stereo in doubt; form 1), for which the IC50 in series [1], in series [2] and in series [3] was ≥ 20 µM throughout.

As for `CC(=O)N1CCC2(CC1)c1cc(C(=O)NCc3ccc(F)cc3Cl)ccc1N(S(=O)(=O)c1ccc(F)cc1)C2C1CC1` (racemic), the IC50 in series [1] amounted to 0.038 µM; in series [2], 0.077 µM.

Consider `COc1ccc(S(=O)(=O)N2c3ccc(C(=O)NCc4ccccc4Cl)cc3C(C)(C)C2C)cc1` (racemic), for which the concentration for half-maximal inhibition (IC50) amounted to 0.365 µM in series [1], 6.62 µM in series [2], 1.42 µM in series [3] and 4.87 µM in series [4].

In the case of `O=C(Nc1ccc2c(c1)C1(CCSCC1)C(C1CC1)N2S(=O)(=O)c1ccc(F)cc1)c1cccnc1` (racemic), the figures for the IC50 in series [1] and in series [2] were 0.048 µM and 0.132 µM, respectively.

As for `CC(=O)N1CCC2(CC1)c1cc(C(=O)NCc3ccccc3Cl)ccc1N(Cc1ccc(F)cc1)C2C` (racemic), the IC50 amounted to 12.8 µM in series [1] and 18.2 µM in series [2].

In the case of `C=CCC1N(S(=O)(=O)c2ccc(F)cc2)c2ccc(C(=O)NCc3ccccc3Cl)cc2C12CCN(C(C)=O)CC2` (racemic), the concentration for half-maximal inhibition (IC50) worked out at 0.01 µM in series [1] and 0.022 µM in series [2].

For `O=C(NCc1ncc(C(F)(F)F)cc1Cl)c1ccc2c(c1)C1(CCS(=O)(=O)CC1)C(C1CC1)N2S(=O)(=O)c1ccc(F)cc1` (stereo in doubt), the IC50 in series [2] came out at 2.43 µM.

In the case of `COc1ccc(S(=O)(=O)N2c3ccc(C(=O)NCc4ccccc4Cl)cc3C(C)(C)C2C)cc1` (stereo in doubt; form 1), the IC50 in series [1] turned out to be 0.568 µM; in series [2], 1.53 µM; in series [3] it was 0.726 µM; in series [4], 1.11 µM.

Regarding `O=C(Nc1ccc2c(c1)C1(CC[S+]([O-])CC1)C(C1CC1)N2S(=O)(=O)c1ccc(F)cc1)c1cccnc1` (stereo not given), the IC50 in series [1] is 0.018 µM; in series [2] it was 0.036 µM.

With `CC(=O)N1CCC2(CC1)c1cc(C(=O)NCc3ccccc3Cl)ccc1N(S(=O)(=O)c1ccc(F)cc1)C2C` (racemic), the IC50 in series [1] turned out to be 0.087 µM; in series [2], 0.09 µM. Also, the chromatographic logD in series [5] came to 3.25.

As to `CC(=O)N1CCC2(CC1)c1cc(C(=O)NC3(c4ccc(Cl)cc4)CC3)ccc1N(S(=O)(=O)c1ccc(F)cc1)C2C1CC1` (racemic), the IC50 is 0.056 µM in series [1] and 0.092 µM in series [2].

For `O=C(NCc1ccccn1)c1ccc2c(c1)C1(CCS(=O)(=O)CC1)C(C1CC1)N2S(=O)(=O)c1ccc(F)cc1` (racemic), the values for the IC50 in series [1] and in series [2] were 0.245 µM and 0.921 µM, respectively.

Turning to `CC1N(S(=O)(=O)c2ccc(F)cc2)c2ccc(NC(=O)c3cccnc3)cc2C12CCOCC2` (racemic), the IC50 amounted to 0.053 µM in series [1] and 0.14 µM in series [2].

`CC(=O)N1CCC2(CC1)c1cc(C(=O)NCc3ccccc3)ccc1N(S(=O)(=O)c1ccc(F)cc1)C2C1CC1` (racemic): the 50% inhibitory concentration (IC50) came out at 0.208 µM in series [1] and 0.553 µM in series [2].

With `O=C(Nc1ccc2c(c1)C1(CCC(O)CC1)C(C1CC1)N2S(=O)(=O)c1ccc(F)cc1)c1cccnc1` (stereo not given), the IC50 in series [1] was 0.026 µM; in series [2] it was 0.061 µM.

`O=C(NCc1ccc(C(F)(F)F)cn1)c1ccc2c(c1)C1(CCS(=O)(=O)CC1)C(C1CC1)N2S(=O)(=O)c1ccc(F)cc1` (racemic): the half-inhibitory concentration (IC50) in series [1] was found to be 0.159 µM; in series [2], 0.415 µM.

In the case of `CC(=O)N1CCC2(CC1)c1cc(C(=O)NCc3ccccc3Cl)ccc1N(S(=O)(=O)c1ccc(C(F)(F)F)cc1)C2C` (racemic), the IC50 in series [1] is > 20 µM; in series [2], 13.8 µM.

With `CC(=O)N1CCC2(CC1)c1cc(NC(=O)c3cccnc3)ccc1N(S(=O)(=O)c1ccc(F)cc1)C2C1CC1` (racemic), the results for the half-maximal inhibitory concentration (IC50) in series [1] and in series [2] were 0.034 µM and 0.068 µM, respectively.

On to `CC(=O)N1CCC2(CC1)c1cc(C(=O)NCc3ccccc3Cl)ccc1N(S(=O)(=O)c1ccc(F)cc1)C2C` (stereo in doubt; form 2), for which the IC50 in series [1] came out at 0.021 µM.

For `O=C(NCc1ncc(C(F)(F)F)cc1Cl)c1ccc2c(c1)C1(CCS(=O)(=O)CC1)C(C1CC1)N2S(=O)(=O)c1ccc(F)cc1` (racemic), the IC50 turned out to be 0.02 µM in series [1] and 0.044 µM in series [2].

Take `CC(=O)N1CCC2(CC1)c1cc(C(=O)NC3(c4ccccc4Cl)CC3)ccc1N(S(=O)(=O)c1ccc(F)cc1)C2C1CC1` (racemic): the IC50 in series [1] worked out at 0.162 µM; in series [2], 1.05 µM.

For `CC(=O)N1CCC2(CC1)c1cc(C(=O)NCc3ccccc3Cl)ccc1N(S(C)(=O)=O)C2C` (racemic), the values for the IC50 in series [1] and in series [2] were 10.1 µM and 18.1 µM, respectively.

For `CC(=O)N1CCC2(CC1)CN(S(=O)(=O)c1ccc(F)cc1)c1ccc(C(=O)NCc3ccccc3Cl)cc12`, the IC50 in series [1] turned out to be 0.42 µM; in series [2], 1.77 µM.

For the compound `COc1ccc(S(=O)(=O)N2c3ccc(C(=O)NCc4ccccc4Cl)cc3C(C)(C)C2C)cc1` (stereo in doubt; form 2), the IC50 in series [1], in series [2], in series [3] and in series [4] was ≥ 20 µM throughout.

As to `O=C(NCc1ncc(C(F)(F)F)cc1F)c1ccc2c(c1)C1(CCS(=O)(=O)CC1)C(C1CC1)N2S(=O)(=O)c1ccc(F)cc1` (racemic), the figures for the IC50 in series [1] and in series [2] were 0.084 µM and 0.246 µM, respectively.

Consider `CC(=O)N1CCC2(CC1)c1cc(C(=O)NCc3ccccc3Cl)ccc1N(S(=O)(=O)c1ccccc1)C2C` (racemic), for which the IC50 was 0.053 µM in series [1] and 0.131 µM in series [2].

For the compound `O=C(NCc1ncc(F)cc1Cl)c1ccc2c(c1)C1(CCS(=O)(=O)CC1)C(C1CC1)N2S(=O)(=O)c1ccc(F)cc1` (racemic), the half-maximal inhibitory concentration (IC50) was found to be 0.065 µM in series [1] and 0.144 µM in series [2].

With `CC(=O)N1CCC2(CC1)c1cc(NC(=O)c3cccc(F)c3)ccc1N(S(=O)(=O)c1ccc(F)cc1)C2C1CC1` (racemic), the figures for the IC50 in series [1] and in series [2] were 0.01 µM and 0.018 µM, respectively.

For `O=C(Nc1ccc2c(c1)C1(CCS(=O)(=O)CC1)C(C1CC1)N2S(=O)(=O)c1ccc(F)cc1)c1cccnc1` (stereo not given), the half-maximal inhibitory concentration (IC50) in series [1] was found to be 0.02 µM; in series [2] it was 0.045 µM.

As for `N=S1(=O)CCC2(CC1)c1cc(NC(=O)c3cccnc3)ccc1N(S(=O)(=O)c1ccc(F)cc1)C2C1CC1` (stereo in doubt; form 1), the IC50 is 0.032 µM in series [1] and 0.0585 µM in series [2].

With `O=C(NCc1ncccc1Cl)c1ccc2c(c1)C1(CCS(=O)(=O)CC1)C(C1CC1)N2S(=O)(=O)c1ccc(F)cc1` (racemic), the IC50 in series [1] was found to be 0.09 µM; in series [2], 0.222 µM.

With `CC(=O)N1CCC2(CC1)c1cc(C(=O)NCc3ccccc3Cl)ccc1N(S(=O)(=O)c1ccc(F)cc1)C2CCO` (racemic), the IC50 was found to be 0.584 µM in series [1] and 1.15 µM in series [2].

On to `CC(=O)N1CCC2(CC1)c1cc(C(=O)NCc3ccccc3Cl)ccc1N(S(=O)(=O)c1ccc(F)cc1)C2C1CC1` (racemic), for which the concentration for half-maximal inhibition (IC50) in series [1] stood at 0.024 µM; in series [2], 0.047 µM.

As to `N=S1(=O)CCC2(CC1)c1cc(NC(=O)c3cccnc3)ccc1N(S(=O)(=O)c1ccc(F)cc1)C2C1CC1` (stereo in doubt; form 2), the IC50 in series [1] is 0.013 µM; in series [2], 0.026 µM.

`CC(=O)N1CCC2(CC1)c1cc(C(=O)NCc3ccccc3Cl)ccc1N(C(=O)c1ccc(F)cc1)C2C` (racemic): the figures for the half-inhibitory concentration (IC50) in series [1] and in series [2] were 18 µM and > 20 µM, respectively.

For `O=C(Nc1ccc2c(c1)C1(CCC(O)(C(F)(F)F)CC1)C(C1CC1)N2S(=O)(=O)c1ccc(F)cc1)c1cccnc1` (stereo not given), the IC50 in series [1] stood at 0.078 µM; in series [2], 0.228 µM.

For `CC1N(S(=O)(=O)c2ccccc2)c2ccc(C(=O)NCc3ccccc3Cl)cc2C1(C)C` (racemic), the IC50 in series [1] turned out to be 3.06 µM; in series [2] it was 1.41 µM; in series [4], 4.84 µM.
